For test [1], the system named is Human immunodeficiency virus 1. Nature of the test: Inhibition of doxycycline-induced HIV1 Vif expressed in TREX-hVif-15 cells co-expressing EYFP-N1-tagged human A3G assessed as restoration of Vif-induced A3G degradation level at 20 uM after 48 hrs by Western blot analysis. The class given is cell-based. A digest of the protocol: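 TREX-hvif-15 cells were transfected with EYFP-N1-hA3G, and Vif was induced with 0.1 μg/mL Dox. Cells were treated with or without compound at 20 μM. A3G and Vif protein levels were detected by western blot, and A3G restoration was graded qualitatively, lowest to high.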

For test [2], the system named is Human immunodeficiency virus 1. Nature of the test: Inhibition of doxycycline-induced HIV1 Vif expressed in TREX-hVif-15 cells co-expressing EYFP-N1-tagged human A3G assessed as reduction in Vif-mediated A3G degradation by measuring fold change in mean fluorescence intensity at 50 uM by flow cytometric method. The format is cell-based. A digest of the protocol:
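TREX-hvif-15 cells with Tet-On-regulated Vif were transfected with EYFP-N1-hA3G, and Vif was induced with 1 μg/mL Dox. Compounds were tested at 50 µM. A3G-EYFP mean fluorescence intensity was expressed as fold change and scored as: no or <1-fold; 1–2; 2–3; >3. Reference groups were A3G⁺/Vif⁻ and A3G⁺/Vif⁺.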
For orientation: In flow cytometry, cells or beads pass a laser one at a time.

The source made the active and inactive calls. The rule behind the calls is not given here.

Take `O=C(O)Cc1ccc(-c2ccc3[nH]ccc3c2)cc1`: the inhibition entry in test [1] is “inactive”. For the same molecule, the fold change (FC) in test [2] is < 1.
In the same order, the values of `O=Cc1cccc(-c2ccc3[nH]ccc3c2)c1` are “Active” and 1 to 2.
With `Nc1ncccc1-c1ccc2[nH]ccc2c1`, in test [1], the inhibition entry is “Active”. In addition, the fold change (FC) in test [2] is 1 to 2.
Consider `Nc1ccc(-c2ccc3[nH]ccc3c2)cn1`, for which, in test [1], the inhibition entry was “Active”. The fold change (FC) in test [2] fell in the range of 2 to 3.
In the same order, the values of `c1ccc(-c2ccc3[nH]ccc3c2)nc1` are “inactive” and < 1.
`CS(=O)(=O)c1ccc(-c2ccc3[nH]ccc3c2)cc1`: the inhibition entry in test [1] is “Active”. Also, the fold change (FC) in test [2] was 2 to 3.
The corresponding values for `O=Cc1ccccc1-c1ccc2[nH]ccc2c1` are “inactive” and 1 to 2.
In the same order, the values of `NC(=O)c1ccc(-c2ccc3[nH]ccc3c2)nc1` are “Active” and 2 to 3.
On to `O=Cc1ccc(-c2ccc3[nH]ccc3c2)cc1`, for which, in test [1], the inhibition result is “inactive”. Also, the fold change (FC) in test [2] was < 1.
The corresponding values for `N#Cc1ccccc1-c1ccc2[nH]ccc2c1` are “inactive” and < 1.
The corresponding values for `O=C(O)c1ccc(-c2ccc3[nH]ccc3c2)nc1` are “Active” and > 3.
`NC(=O)c1ccnc(-c2ccc3[nH]ccc3c2)c1`: in test [1], the inhibition result is “inactive”. For the same molecule, the fold change (FC) in test [2] fell in the range of 2 to 3.
With `O=C(O)c1ccc(-c2ccc3[nH]ccc3c2)cc1`, the inhibition entry in test [1] is “Active”. Besides, the fold change (FC) in test [2] lay within 2 to 3.
As for `O=C(O)c1ccnc(-c2ccc3[nH]ccc3c2)c1`, the inhibition entry in test [1] is “Active”. Moreover, the fold change (FC) in test [2] was in the range of 2 to 3.
The corresponding values for `NC(=O)c1cncc(-c2ccc3[nH]ccc3c2)c1` are “Active” and 1 to 2.
The corresponding values for `O=Cc1cccc(-c2ccc3[nH]ccc3c2)n1` are “Active” and 1 to 2.
In the same order, the values of `Nc1cccnc1-c1ccc2[nH]ccc2c1` are “Active” and 2 to 3.
On to `Nc1cccc(-c2ccc3[nH]ccc3c2)n1`, for which the inhibition result in test [1] was “Active”. Moreover, the fold change (FC) in test [2] lay within 1 to 2.
The corresponding values for `O=Cc1ccc(-c2ccc3[nH]ccc3c2)nc1` are “inactive” and < 1.
On to `COc1ccc(-c2ccc3[nH]ccc3c2)cn1`, for which the inhibition result in test [1] is “Active”. For the same molecule, the fold change (FC) in test [2] lay within 1 to 2.

For the origin of these results see ChEMBL document CHEMBL4052798, “Design, synthesis and biological evaluation of indole derivatives as Vif inhibitors” (Bioorg Med Chem Lett, 2017).
